From PubChem
S100A4 MyoIIA = inhibitors of S100A4-myosin IIA peptide binding, primary screen, biochemical, fluorescence polarization, TAMRA-MyoIIA peptide | actives 0.14% (n = 360,000) | Protein S100-A4 (Homo sapiens), P26447 | inhibition, % at 10.7 µM | AID 652163, 2013;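 active = mean inhibition of at least 70% across replicates, with every replicate also reaching that level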
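Assay system: human S100A4 monomer with TAMRA-labelled myosin IIA peptide / Buffer or medium: Calcium-containing HEPES buffer, pH 7.2 / Reagent: TAMRA-labelled myosin IIA heavy-chain peptide probe, 5 nM / Compound: one dose per compound / Timing: polarization read 5 min after assay mix addition, stable 5–60 min / Benchmarks: neutral control DMSO, positive control TFP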
PDI inh = inhibitors of human PDI, primary screen, biochemical, turbidity, single point, plate reader | Protein disulfide-isomerase (Homo sapiens), P07237 | PDI insulin aggregation turbidity, A650, 90 min | inhibition, % at 10 µM | actives 0.052% (n = 350,000);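 active = mean inhibition across replicates of 30% or more, whatever share of single replicates reach that level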
FGF22 binding = binders of human FGF22 protein, primary screen, FGF22 synaptogenesis inhibitor project, biophysical, thermal shift, single point | Fibroblast growth factor 22 (Homo sapiens), Q9HCT0 | recombinant FGF22 thermal shift, SYPRO orange fluorescence; percent of sucrose octasulfate shift, DMSO zero | activity (Tm shift, normalised), % at 9.99 µM | actives 1.5% (n = 340,000) | AID 651658, 2012;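 active = mean Tm shift, scaled 0 neutral to 100 positive control, at about 1.3% or above, every replicate too, limit read from the data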
Target sequence (Q9HCT0 whole entry, looked up): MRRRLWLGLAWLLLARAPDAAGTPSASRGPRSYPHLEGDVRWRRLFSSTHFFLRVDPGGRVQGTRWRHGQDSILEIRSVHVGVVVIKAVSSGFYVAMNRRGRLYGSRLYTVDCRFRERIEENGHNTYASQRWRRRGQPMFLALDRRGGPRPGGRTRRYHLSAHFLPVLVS
ERAP1 inh = human ERAP1 aminopeptidase inhibitors, primary screen, biochemical, single point, plate reader; Endoplasmic reticulum aminopeptidase 1 (Homo sapiens), Q9NZ08; recombinant ERAP1, Leu-AMC fluorescence, 60 min; inhibition, % at 10.7 µM; actives 0.15% (n = 340,000); AID 652197, 2013;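 active = mean replicate inhibition of at least 30%, or all replicates individually reaching that 30% level; inactive = mean below 30% and not every replicate reaching it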;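 note: 0% = neutral control wells and 100% = L-leucinethiol positive control wells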
ERp5 inh = inhibitors of ERp5-driven insulin aggregation, primary screen, biochemical, turbidity, absorbance 650 nm, single point. 90 min. actives 0.05% (n = 350,000). inhibition, % at 9.99 µM. AID 651711, 2012;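 active = mean replicate inhibition above about 25%, with every replicate also reaching it, limit read from the data, passing the limit was not always enough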
Target sequence (Q15084 whole entry, looked up): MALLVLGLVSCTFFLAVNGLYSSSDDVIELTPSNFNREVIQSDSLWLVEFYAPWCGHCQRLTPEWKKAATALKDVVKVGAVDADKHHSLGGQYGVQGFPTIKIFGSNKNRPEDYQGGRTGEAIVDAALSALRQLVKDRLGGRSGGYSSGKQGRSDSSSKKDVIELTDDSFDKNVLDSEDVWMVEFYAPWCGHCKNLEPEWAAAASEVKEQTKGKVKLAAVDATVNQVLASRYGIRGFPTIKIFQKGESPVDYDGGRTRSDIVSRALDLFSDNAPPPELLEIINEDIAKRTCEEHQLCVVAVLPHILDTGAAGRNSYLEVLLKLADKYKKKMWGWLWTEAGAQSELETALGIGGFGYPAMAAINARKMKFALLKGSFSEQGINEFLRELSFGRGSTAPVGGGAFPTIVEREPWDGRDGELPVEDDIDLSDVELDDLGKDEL
Numbers without * were called inactive; . = no result shown. This excerpt belongs to a sample that is enriched for hits.

SMILES	S100A4 MyoIIA	PDI inh	FGF22 binding	ERAP1 inh	ERp5 inh
O=c1c2cc(Cl)ccc2nc(-c2ccc(Cl)c(Cl)c2)n1O	-1.9	4.5	-0.4	-2.7	-0.5
COc1ccccc1OCC(=O)Nc1cc(C)ccc1NC(=O)c1ccco1	-2.6	18.3	0.1	1.1	-7.5
O=C1NC(c2ccccc2)=CC(c2ccccc2)N1 (configuration not stated)	0.2	-6.8	44.1*	-2.9	-6.8
O=C(N/N=C/c1cccc(C(F)(F)F)c1)c1ccc(O)cc1	3.1	-6.1	0.0	0.3	-3.8
CC1CC(C)(C)NC(=S)N1CC(=O)NCc1ccc2c(c1)OCO2 (configuration not stated)	-4.6	0.2	43.0*	0.0	-6.8
COc1ccc2c3c([nH]c2c1)[C@@H](CO)N(S(C)(=O)=O)CC31CN(CC2CCOCC2)C1	4.7	.	.	-0.3	1.5
CCOC(=O)CSc1nc2ccccc2c(=O)n1CC	.	2.2	.	.	.
COc1ccccc1NC(=O)COC(=O)CN1C(=O)C(=O)c2ccccc21	9.5	2.8	-0.1	-6.3	0.7
O=C(Oc1ccccc1C(=O)Oc1ccccc1)c1cccnc1	-0.1	-8.5	42.9*	6.7	13.7
CCC(=O)NNC(=O)CCC(=O)Nc1ccc(C)cc1C	0.2	-7.8	43.4*	-5.3	0.4
Cc1ccc2nc(NC(=O)c3ccc(N4C(=O)CCC4=O)cc3)sc2c1	-1.7	1.5	43.3*	-3.2	0.6
CCc1ccccc1NC(=S)NC1CC2CCC(C1)N2Cc1ccc(F)cc1 (configuration not stated)	2.8	9.2	1.5*	-4.8	3.7
CC(Sc1nnc(-c2cccnc2)n1C)C(=O)N1CCOCC1 (configuration not stated)	2.8	2.4	0.4	30.5*	2.2
C[C@@H]1CCCCO[C@@H](CN(C)Cc2ccc(Cl)c(Cl)c2)[C@@H](C)CN([C@@H](C)CO)C(=O)c2cc(NS(=O)(=O)c3ccc(Cl)cc3)ccc2O1	0.2	.	0.0	-0.5	2.6
Fc1ccccc1CNC(=S)NC1CCCCC1	-4.7	-92.3	0.1	-2.2	-1.8
CN(C)S(=O)(=O)c1ccc(Cl)c(C(=O)Nc2cccc([N+](=O)[O-])c2)c1	1.3	2.9	-0.1	.	2.0
O=C(O)c1cc(-c2ccc(/C=N/N3C(=O)C4C5C=CC(C6CC56)C4C3=O)o2)ccc1Cl (configuration not stated)	2.1	-3.3	43.2*	-10.3	1.4
C[C@@H]1CCCCO[C@@H](CN(C)C(=O)c2ccccc2)[C@@H](C)CN([C@H](C)CO)C(=O)c2cc(NC(=O)c3ccccc3)ccc2O1	-4.0	.	1.1	1.7	2.9
COc1cc(/C=C2\C(=N)N3N=C(S(C)(=O)=O)SC3=NC2=O)cc(OC)c1OCCOc1ccc(C)cc1	-0.3	-7.3	1.7*	8.8	7.1
COc1ccc(N(CC(=O)Nc2c(C)cccc2C)S(=O)(=O)c2ccccc2[N+](=O)[O-])c(OC)c1	2.7	3.0	43.4*	1.7	-1.9
O=C(CN1CCN(S(=O)(=O)c2ccc3ccccc3c2)CC1)N1CCc2ccccc2C1	.	-6.0	.	.	.
Nc1nnnn1CC(=O)N/N=C/c1cc([N+](=O)[O-])ccc1Cl	-2.2	-13.4	43.2*	0.2	-23.2
O=C(Cn1nnc(-c2ccccc2)n1)NNC(=O)c1ccco1	-0.7	-4.1	0.0	-3.4	-0.4
COc1cc(N2CCCC2)ccc1C=O	-13.6	-7.4	44.1*	4.6	-1.3
CC(=O)c1cccc(NC(=O)C(=O)Nc2cccc3ccccc23)c1	-3.3	-4.4	43.4*	2.5	6.5
SMILES	S100A4 MyoIIA	PDI inh	FGF22 binding	ERAP1 inh	ERp5 inh
O=C(NCc1ccccc1Cl)c1ccncc1	0.4	-16.2	0.1	2.7	4.1
COC(=O)c1cc2c(n(Cc3ccccc3)c1=O)CCCC2=O	-1.1	-8.2	43.3*	0.8	-1.7
Cc1ccc(NC(=O)CN2C(=O)N/C(=C/c3cc(C)n(-c4cccc(C(=O)O)c4)c3C)C2=O)cc1	-6.8	1.3	43.6*	-4.5	2.1
Cc1ccc(S(=O)(=O)NCC[C@@H]2CC[C@H](NC(=O)C3CCOCC3)[C@H](CO)O2)cc1	0.7	.	0.5	-3.3	2.3
Cc1ccc(S(=O)(=O)N[C@H]2CC[C@@H](CCNC(=O)C3CCOCC3)O[C@H]2CO)cc1	5.6	.	1.0	6.0	0.2
CN1CCCN(C(=O)/C=C/c2ccc(Cl)cc2Cl)CC1	-1.8	-5.4	43.8*	4.6	-3.9
COc1ccc(-c2oc3ccc(-c4ccc(OC)nc4)cc3c2-c2ccc(OC)cc2)cc1	1.8	-5.9	0.0	-0.4	1.5
CC(C)c1ccc(S(=O)(=O)N2CCN(C(=O)c3ccco3)CC2)cc1	-0.7	7.6	43.6*	8.4	6.8
CCN(CC)CCCNc1nc2ccccc2c2[nH]c3ccc(OC)cc3c12	4.1	60.0*	-0.3	-32.9	6.6
CNS(=O)(=O)c1cc(C(=O)O)ccc1OC	1.1	-5.9	43.0*	2.8	4.6
CN1C(=O)c2cc(NS(=O)(=O)c3ccc(Cl)cc3)ccc2OC[C@H]2O[C@H](CC(=O)O)CC[C@@H]21	0.3	.	0.0	2.6	-3.6
C[C@@H]1CCCCO[C@H](CN(C)C(=O)c2ccccc2)[C@H](C)CN([C@@H](C)CO)C(=O)c2cc(NC(=O)Nc3ccc(F)cc3)ccc2O1	-1.7	.	1.3*	-4.2	1.1
CC1CN(C(=S)SCCN2C(=O)CCC2=O)CC(C)O1 (configuration not stated)	-1.9	0.6	43.5*	1.2	5.4
COC(=O)CN1C(=O)N/C(=C/c2ccc(OC)cc2)C1=O	-4.3	-3.8	43.3*	4.3	-4.5
CCOC(=O)CSc1nc2ccccc2c(=O)n1CC(C)C	-2.7	-9.3	42.9*	0.1	4.4
O=C(Nc1ccc(Br)cc1F)C1CCCN(S(=O)(=O)c2cnc[nH]2)C1 (configuration not stated)	-5.1	-1.8	2.0*	-0.6	-2.7
O=C(CCCN1C(=O)/C(=C/c2cccs2)SC1=S)Nc1cccnc1	-5.8	-5.6	43.6*	-1.1	3.6
COc1cccc(C(=O)NCCS(=O)(=O)N2CCOCC2)c1	-1.7	7.3	-0.1	-6.1	1.5
CC(C)NC(=O)Nc1ccc2c(c1)C(=O)N([C@H](C)CO)C[C@H](C)[C@H](CN(C)C(=O)c1ccncc1)OCCCC[C@@H](C)O2	1.0	.	0.2	-1.9	4.3
CC(C)(C)c1ccc(NC(=O)CON=C(N)c2ccccc2)cc1	-1.9	-4.6	-0.2	-2.3	2.5
COC(=O)c1c(C)[nH]c(O)c1C=Nc1ccc(Oc2ccccc2)cc1	-2.8	22.3	43.6*	-3.8	-4.8
O=C(Nc1ccc(F)cc1)c1cc(-c2ccccc2)no1	2.5	1.8	43.1*	1.2	1.8
